Assay results as given in ChEMBL document CHEMBL5149991 (J Med Chem, 2021).

Assays:
Histamine H2 receptor [1] = target: T1, Histamine H2 receptor (Homo sapiens, UniProt P25021); assay: Displacement of [3H]UR-DE257 from human histamine H2 receptor stably expressed in baculovirus infected Sf9 cell membrane co-expressing RG-Salpha S incubated for 60 mins by scintillation counting analysis; format: cell membranes
[2] = Chemical stability in pH 7.4 buffer measured at 0 to 2 weeks by HPLC analysis; format: physicochemical; details: time 0-2 weeks
Histamine H2 receptor [3] = target: T1, Histamine H2 receptor; assay: Agonist activity at human histamine H2 receptor stably expressed in HEK293T cells co-expressing ARRB2 incubated for 60 mins by beta-arrestin2 recruitment assay; format: functional, cell-based
Histamine H2 receptor [4] = target: T1, Histamine H2 receptor; assay: Agonist activity at human histamine H2 receptor stably expressed in baculovirus infected Sf9 cell membrane co-expressing RG-Salpha S incubated for 90 mins by [35S]GTPgammaS binding based liquid scintillation counting method; format: functional, cell membranes
[5] = target: T2, Muscarinic acetylcholine receptor M1 (Homo sapiens, UniProt P11229); assay: Displacement of [3H]N-methylscopolamine from human muscarinic acetylcholine M1 receptor stably expressed in CHO cells by radioligand competition binding based analysis; format: cell-based
T2 sequence (P11229 whole entry): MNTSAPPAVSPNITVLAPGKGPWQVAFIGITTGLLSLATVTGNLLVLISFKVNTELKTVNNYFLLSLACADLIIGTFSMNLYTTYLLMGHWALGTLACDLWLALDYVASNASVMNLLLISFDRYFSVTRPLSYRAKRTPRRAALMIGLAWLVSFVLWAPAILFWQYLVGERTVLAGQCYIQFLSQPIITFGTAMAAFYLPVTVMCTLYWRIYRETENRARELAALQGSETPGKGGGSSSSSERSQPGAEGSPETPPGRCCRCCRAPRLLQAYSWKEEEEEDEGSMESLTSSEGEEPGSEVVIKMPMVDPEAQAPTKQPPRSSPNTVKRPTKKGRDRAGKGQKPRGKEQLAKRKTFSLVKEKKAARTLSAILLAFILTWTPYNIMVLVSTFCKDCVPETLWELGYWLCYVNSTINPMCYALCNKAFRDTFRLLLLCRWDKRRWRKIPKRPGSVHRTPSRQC
In short: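 Whole CHO cells stably expressing hM1–hM5, competed against [3H]N-methylscopolamine. Kd/applied concentrations in nM: M1 0.17/0.2, M2 0.10/0.2, M3 0.12/0.2, M4 0.052/0.1, M5 0.20/0.3.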

Histamine H2 receptor [6] = target: T1, Histamine H2 receptor; assay: Agonist activity at human histamine H2 receptor stably expressed in HEK293T cells co-expressing NlucN-mGs/hH2R-NlucC assessed as induction of mini-Gs protein recruitment using furimazine as substrate measured for 45 mins by luminescence assay
D(3) dopamine receptor [7] = target: T3, D(3) dopamine receptor (Homo sapiens, UniProt P35462); assay: Displacement of [3H]N-methylspiperone from human D3 receptor stably expressed in HEK293T cells co-expressing luciferase and CEK incubated for 140 mins by radioligand competition binding based assay; format: cell-based
[8] = target: Histamine H2 receptor (Cavia porcellus) (UniProt P47747); assay: Agonist activity at guinea pig histamine H2 receptor stably transfected in HEK293T cells co-expressing NlucN-mGs/gpH2R-NlucC assessed as maximum efficacy at 100 uM by mini-G protein recruitment assay relative to histamine; format: functional, cell-based
[9] = target: Histamine H2 receptor (Cavia porcellus) (UniProt P47747); assay: Agonist activity at histamine H2 receptor in spontaneous beating guinea pig right atrium assessed as increase in heart beat at 30 uM relative to histamine; format: functional, tissue-based; details: Right cardiac atrium
D(3) dopamine receptor [10] = target: T3, D(3) dopamine receptor; assay: Agonist activity at human D3 receptor stably expressed in HEK293T cells co-expressing ElucN-betaarr2 hD3R-ElucC by beta-arrestin2 recruitment assay; format: functional, cell-based

T1 sequence (P25021 whole entry): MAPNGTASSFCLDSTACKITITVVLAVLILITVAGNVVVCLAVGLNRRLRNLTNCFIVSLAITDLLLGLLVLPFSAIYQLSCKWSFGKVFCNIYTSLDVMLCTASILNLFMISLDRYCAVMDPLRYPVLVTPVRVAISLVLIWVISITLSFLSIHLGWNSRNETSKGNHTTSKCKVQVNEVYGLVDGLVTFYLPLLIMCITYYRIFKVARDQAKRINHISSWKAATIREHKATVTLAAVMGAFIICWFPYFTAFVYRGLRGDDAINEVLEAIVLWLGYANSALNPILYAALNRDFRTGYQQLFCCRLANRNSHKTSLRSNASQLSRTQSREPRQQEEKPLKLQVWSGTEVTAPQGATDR
T3 sequence (P35462 whole entry): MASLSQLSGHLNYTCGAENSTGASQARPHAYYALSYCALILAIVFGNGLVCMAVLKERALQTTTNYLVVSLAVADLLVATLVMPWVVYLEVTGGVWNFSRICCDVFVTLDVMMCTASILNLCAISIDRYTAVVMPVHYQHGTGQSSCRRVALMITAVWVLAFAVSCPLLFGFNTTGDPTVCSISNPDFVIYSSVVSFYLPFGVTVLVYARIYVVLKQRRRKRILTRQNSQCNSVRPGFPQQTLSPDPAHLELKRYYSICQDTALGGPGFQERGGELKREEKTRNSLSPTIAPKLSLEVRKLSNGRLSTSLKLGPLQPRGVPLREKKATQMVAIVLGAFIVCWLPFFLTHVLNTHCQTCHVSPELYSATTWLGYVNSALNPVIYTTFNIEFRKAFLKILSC
Sequence of Histamine H2 receptor (Cavia porcellus) (P47747 whole entry): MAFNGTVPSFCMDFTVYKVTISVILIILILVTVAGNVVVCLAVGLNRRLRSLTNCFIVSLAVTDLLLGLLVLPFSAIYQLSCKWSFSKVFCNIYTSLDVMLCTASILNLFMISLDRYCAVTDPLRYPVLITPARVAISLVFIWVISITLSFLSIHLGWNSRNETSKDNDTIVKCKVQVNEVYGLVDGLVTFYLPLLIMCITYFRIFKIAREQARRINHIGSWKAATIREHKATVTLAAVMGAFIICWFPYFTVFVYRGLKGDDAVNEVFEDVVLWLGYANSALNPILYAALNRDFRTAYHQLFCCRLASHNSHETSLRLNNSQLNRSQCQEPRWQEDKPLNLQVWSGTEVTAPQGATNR

Row | SMILES | Ki (Histamine H2 receptor [1]) [nM] | Stability [2] | EC50 (Histamine H2 receptor [3]) [nM] | EC50 (Histamine H2 receptor [4]) [nM] | Kd [5] [nM] | pKi [5] | EC50 (Histamine H2 receptor [6]) [nM] | Ki (D(3) dopamine receptor [7]) [nM] | Emax [8] [%] | Emax [9] [%] | EC50 (D(3) dopamine receptor [10]) [nM]
1 | CCCCCNC(=O)/N=C(\N)NCCCc1nnc(N)s1.O=C(O)C(F)(F)F.O=C(O)C(F)(F)F | 3.02 | Stable | 234 | 25.7 | 0.17 | < 5 | 5.75 | – | – | – | –
2 | C[C@@H](NC(=O)/N=C(\N)NCCCc1ncn[nH]1)c1ccccc1 | 53.7 | – | 324 | – | 0.17 | < 5 | 25.7 | > 10000 | 86 | 115 | > 10000
3 | N/C(=N\C(=O)NCc1ccccc1)NCCCc1nnc(N)s1 | – | – | – | – | 0.17 | < 5 | – | 2630 | – | – | 1200
4 | CCCCCNC(=O)/N=C(\N)NCCCc1sc(N)nc1C | – | – | – | – | 0.17 | < 5 | – | – | – | – | –
